According to article PMC10433355 (ACS Omega, 2023):
Values joined by “and” are separate entries in the source; they are usually repeats but may differ in a detail not shown here. Equal entries are not always repeated.

What was measured:
HepG2 = assay: MTS assay, hepatocellular carcinoma HepG2; assay type: cell-based; settings: Homo sapiens, HepG2, 72 h, read-out: IC50 HepG2
How it was run: (§1)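 Cells grown in RPMI 1640 with 10% FBS, 1% penicillin/streptomycin and 1% L-glutamine, trypsinised and counted by hemocytometer. Seeded at 1 × 10^3 cells/well and left 24 h at 37 °C. Test compound added at 300, 100, 50 and 10 µM for 72 h at 37 °C, then removed. […] Triplicate, mean ± SD.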

HeLa = assay: MTS assay, cervical adenocarcinoma HeLa; assay type: cell-based; settings: Homo sapiens, 72 h, read-out: IC50 HeLa
How it was run: as §1

MCF-7 = assay: MTS assay, breast carcinoma MCF-7; assay type: cell-based; settings: Homo sapiens, MCF7, 72 h, read-out: IC50 MCF-7
How it was run: as §1

COLO205 = assay: MTS assay, colon adenocarcinoma COLO205; assay type: cell-based; settings: Homo sapiens, COLO 205, 72 h, read-out: IC50 COLO205
How it was run: as §1

Hep3B = assay: MTS assay, hepatocellular carcinoma Hep3B; assay type: cell-based; settings: Homo sapiens, 72 h, read-out: IC50 Hep3B
How it was run: as §1

CaCo-2 = assay: MTS assay, colorectal adenocarcinoma Caco-2; assay type: cell-based; settings: Homo sapiens, Caco-2, 72 h, read-out: IC50 CaCo-2
How it was run: as §1

human recombinant COX-2 = molecular target: T1, human recombinant COX-2 (Homo sapiens, UniProt P35354); assay: In vitro COX-2 inhibition assay; assay type: biochemical; settings: for SI (selectivity index / selectivity ratio): IC50 COX-1 divided by IC50 COX-2; for IC50: IC50 COX-2
T1 sequence (P35354 18-604): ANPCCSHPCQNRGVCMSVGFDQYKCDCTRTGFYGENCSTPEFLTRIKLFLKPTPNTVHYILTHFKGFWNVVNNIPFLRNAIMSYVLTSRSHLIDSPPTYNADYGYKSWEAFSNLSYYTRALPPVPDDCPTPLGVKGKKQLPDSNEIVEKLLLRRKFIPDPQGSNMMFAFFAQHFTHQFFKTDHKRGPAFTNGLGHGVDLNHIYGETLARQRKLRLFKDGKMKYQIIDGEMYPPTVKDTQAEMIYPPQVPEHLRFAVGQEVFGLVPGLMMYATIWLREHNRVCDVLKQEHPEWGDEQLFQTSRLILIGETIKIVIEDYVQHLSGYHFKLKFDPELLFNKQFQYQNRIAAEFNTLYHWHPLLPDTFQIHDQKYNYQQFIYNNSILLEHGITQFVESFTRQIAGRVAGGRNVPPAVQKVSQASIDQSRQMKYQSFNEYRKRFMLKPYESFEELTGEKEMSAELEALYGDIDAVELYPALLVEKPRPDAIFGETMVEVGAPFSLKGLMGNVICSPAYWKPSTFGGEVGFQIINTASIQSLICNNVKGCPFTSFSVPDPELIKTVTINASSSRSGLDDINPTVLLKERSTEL

B16F1 = assay: MTS assay, melanoma B16F1; assay type: cell-based; settings: Mus musculus, B16-F1, 72 h, read-out: IC50 B16F1
How it was run: as §1

[1] = MTS cytotoxicity assay, normal cell line LX-2; assay type: cell-based; settings: human, LX-2 cells (normal cell line), CC50 LX-2, normal cell line
How it was run: (§2)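 LX-2 cells seeded at 1 × 10^3 cells/well and left 24 h at 37 °C. Exposed to test compound at 300, 100, 50 and 10 µM for 72 h at 37 °C, with 5-FU as positive control. […] Triplicate, mean ± SD.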

COX-1 = molecular target: T2, COX-1 (Ovis aries, UniProt P05979); assay: In vitro COX-1 inhibition assay; assay type: biochemical, ovine
T2 sequence (P05979 25-600): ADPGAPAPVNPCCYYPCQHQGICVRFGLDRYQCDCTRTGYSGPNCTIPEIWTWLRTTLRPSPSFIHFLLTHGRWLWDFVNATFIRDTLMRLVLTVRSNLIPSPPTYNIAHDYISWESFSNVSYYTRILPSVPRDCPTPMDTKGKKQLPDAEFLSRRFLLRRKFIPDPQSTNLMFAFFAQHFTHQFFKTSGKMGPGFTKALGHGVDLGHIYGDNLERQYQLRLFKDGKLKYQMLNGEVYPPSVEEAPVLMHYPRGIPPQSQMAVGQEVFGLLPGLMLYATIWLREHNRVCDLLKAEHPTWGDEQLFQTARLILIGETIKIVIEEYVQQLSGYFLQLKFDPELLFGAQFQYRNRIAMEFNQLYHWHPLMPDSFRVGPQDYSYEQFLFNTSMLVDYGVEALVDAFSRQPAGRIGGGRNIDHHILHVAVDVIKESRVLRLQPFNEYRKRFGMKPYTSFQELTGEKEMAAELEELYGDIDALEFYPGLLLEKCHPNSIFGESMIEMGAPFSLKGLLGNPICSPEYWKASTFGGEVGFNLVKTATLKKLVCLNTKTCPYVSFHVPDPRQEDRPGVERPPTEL

Hek293t cells = assay: MTS cytotoxicity assay, normal cell line Hek293t; assay type: cell-based; settings: read-out: CC50 Hek293t, 72 h
How it was run: as §1

LX-2 cells = assay: MTS cytotoxicity assay, normal cell line LX-2; assay type: cell-based; settings: read-out: CC50 LX-2, normal cell line
How it was run: as §2

Compound: COc1cccc(-c2nc(C)c(C(=O)Nc3ccc(OC)c(OC)c3)s2)c1 [2c, N-(3,4-Dimethoxyphenyl)-2-(3-methoxyphenyl)-4-methylthiazole-5-carboxamide]
- IC50 (HepG2): > 300 µM
- IC50 (HeLa): > 300 µM
- IC50 (MCF-7): > 300 µM
- IC50 (COLO205): > 300 µM
- IC50 (Hep3B): > 300 µM
- IC50 (CaCo-2): > 300 µM
- SI (selectivity index / selectivity ratio) (human recombinant COX-2): 0.095
- IC50 (human recombinant COX-2): 2910 ± 1080 nM
- IC50 (B16F1): > 300 µM
- CC50 at 72 h [1]: > 300 µM
- IC50 (COX-1): 278 ± 20 nM

Compound: O=c1[nH]cc(F)c(=O)[nH]1 [5-FU, reference compound]
- CC50 (Hek293t cells): 4.06 ± 1.82 µM
- CC50 (LX-2 cells): 8.45 ± 2.02 µM

Compound: COc1cccc(-c2nc(C)c(C(=O)Nc3ccccc3)s2)c1 [2f, 2-(3-Methoxyphenyl)-4-methyl-N-phenylthiazole-5-carboxamide]
- IC50 (HepG2): > 300 µM
- IC50 (HeLa): > 300 µM
- IC50 (MCF-7): > 300 µM
- IC50 (COLO205): > 300 µM
- IC50 (Hep3B): > 300 µM
- IC50 (CaCo-2): > 300 µM
- SI (selectivity index / selectivity ratio) (human recombinant COX-2): 0.630
- IC50 (human recombinant COX-2): 3260 ± 1020 nM
- IC50 (B16F1): > 300 µM
- CC50 at 72 h [1]: > 300 µM
- IC50 (COX-1): 2060 ± 1210 nM

Compound: COc1cccc(-c2nc(C)c(C(=O)Nc3ccc(Oc4ccccc4OC)cc3)s2)c1 [2i, N-(4-(2-Methoxyphenoxy)phenyl)-2-(3-methoxyphenyl)-4-methylthiazole-5-carboxamide]
- IC50 (HepG2): > 300 µM
- IC50 (HeLa): > 300 µM
- IC50 (MCF-7): > 300 µM
- IC50 (COLO205): > 300 µM
- IC50 (Hep3B): > 300 µM
- IC50 (CaCo-2): > 300 µM
- SI (selectivity index / selectivity ratio) (human recombinant COX-2): 0.651
- IC50 (human recombinant COX-2): 3240 ± 1110 nM
- IC50 (B16F1): > 300 µM
- CC50 at 72 h [1]: > 300 µM
- IC50 (COX-1): 2110 ± 1080 nM

Compound: COc1cccc(-c2nc(C)c(C(=O)Nc3cccc(C(F)(F)F)c3)s2)c1 [2j, 2-(3-Methoxyphenyl)-4-methyl-N-(3-(trifluoromethyl)phenyl)thiazole-5-carboxamide]
- IC50 (HepG2): > 300 µM
- IC50 (HeLa): > 300 µM
- IC50 (MCF-7): > 300 µM
- IC50 (COLO205): > 300 µM
- IC50 (Hep3B): 299.2 ± 2.05 µM
- IC50 (CaCo-2): > 300 µM
- SI (selectivity index / selectivity ratio) (human recombinant COX-2): 1.507
- IC50 (human recombinant COX-2): 957 ± 170 nM
- IC50 (B16F1): > 300 µM
- CC50 at 72 h [1]: > 300 µM
- IC50 (COX-1): 1440 ± 510 nM

Compound: COc1cc(NC(=O)c2sc(-c3cccc(OC)c3)nc2C)cc(OC)c1 [2d, N-(3,5-Dimethoxyphenyl)-2-(3-methoxyphenyl)-4-methylthiazole-5-carboxamide]
- IC50 (HepG2): > 300 µM
- IC50 (HeLa): > 300 µM
- IC50 (MCF-7): 144 ± 2.03 µM
- IC50 (COLO205): > 300 µM
- IC50 (Hep3B): > 300 µM
- IC50 (CaCo-2): > 300 µM
- SI (selectivity index / selectivity ratio) (human recombinant COX-2): 0.685
- IC50 (human recombinant COX-2): 2300 ± 250 nM
- IC50 (B16F1): > 300 µM
- CC50 at 72 h [1]: > 300 µM
- IC50 (COX-1): 1570 ± 800 nM

Compound: COc1cccc(-c2nc(C)c(C(=O)Nc3cc(OC)c(OC)c(OC)c3)s2)c1 [2a, 2-(3-Methoxyphenyl)-4-methyl-N-(3,4,5-trimethoxyphenyl)thiazole-5-carboxamide]
- IC50 (HepG2): 60.8 ± 2.76 µM
- IC50 (HeLa): > 300 µM
- IC50 (MCF-7): > 300 µM
- IC50 (COLO205): > 300 µM
- IC50 (Hep3B): > 300 µM
- IC50 (CaCo-2): > 300 µM
- SI (selectivity index / selectivity ratio) (human recombinant COX-2): 2.766 and 2.76
- IC50 (human recombinant COX-2): 950 nM and 958 nM
- IC50 (B16F1): > 300 µM
- CC50 at 72 h [1]: > 300 µM
- IC50 (COX-1): 2650 ± 780 nM

Compound: COc1cccc(-c2nc(C)c(C(=O)Nc3cc(OC)ccc3OC)s2)c1 [2h, N-(2,5-Dimethoxyphenyl)-2-(3-methoxyphenyl)-4-methylthiazole-5-carboxamide]
- IC50 (HepG2): > 300 µM
- IC50 (HeLa): 250.8 ± 2.42 µM
- IC50 (MCF-7): > 300 µM
- IC50 (COLO205): > 300 µM
- IC50 (Hep3B): > 300 µM
- IC50 (CaCo-2): > 300 µM
- SI (selectivity index / selectivity ratio) (human recombinant COX-2): 0.272
- IC50 (human recombinant COX-2): 1230 ± 850 nM
- IC50 (B16F1): > 300 µM
- CC50 at 72 h [1]: > 300 µM
- IC50 (COX-1): 335 ± 190 nM

Compound: COc1cccc(-c2nc(C)c(C(=O)Nc3ccc(C(C)(C)C)cc3)s2)c1 [2b, N-(4-(tert-Butyl)phenyl)-2-(3-methoxyphenyl)-4-methylthiazole-5-carboxamide]
- IC50 (HepG2): > 300 µM
- CC50 (Hek293t cells): 117 ± 2.05 µM
- IC50 (HeLa): > 300 µM
- IC50 (MCF-7): > 300 µM
- IC50 (COLO205): 30.8 ± 0.49 µM
- IC50 (Hep3B): > 300 µM
- IC50 (CaCo-2): > 300 µM
- SI (selectivity index / selectivity ratio) (human recombinant COX-2): 1.251
- IC50 (human recombinant COX-2): 190 nM and 191 nM
- IC50 (B16F1): 74.2 ± 2.44 µM
- CC50 at 72 h [1]: 203.7 ± 1.89 µM
- IC50 (COX-1): 239 ± 180 nM

Compound: COc1cccc(-c2nc(C)c(C(=O)Nc3ccc(SC)cc3)s2)c1 [2e, 2-(3-Methoxyphenyl)-4-methyl-N-(4-(methylthio)phenyl)thiazole-5-carboxamide]
- IC50 (HepG2): > 300 µM
- IC50 (HeLa): 223 ± 2.58 µM
- IC50 (MCF-7): 163 ± 2.88 µM
- IC50 (COLO205): > 300 µM
- IC50 (Hep3B): 202.1 ± 1.99 µM
- IC50 (CaCo-2): > 300 µM
- SI (selectivity index / selectivity ratio) (human recombinant COX-2): 0.723
- IC50 (human recombinant COX-2): 2120 ± 1480 nM
- IC50 (B16F1): > 300 µM
- CC50 at 72 h [1]: > 300 µM
- IC50 (COX-1): 1530 ± 920 nM
